# STK33 inh – inhibitors of purified STK33 kinase, primary screen, biochemical, ADP-Glo luminescence, homogeneous, cell-free; Serine/threonine-protein kinase 33 (Homo sapiens), Q9BYT3; MBP phosphorylation; inhibition, % at 10 µM; actives 0.073% (n = 320,000);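 active = inhibition at or above 25%, using the most active replicate where run in duplicate; inactive = inhibition below 25%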
# GSK3 alpha inh – blockers of GSK3A enzyme activity – biochemical, luminescence, cell-free homogeneous, HTS, primary screen; actives 0.1% (n = 320,000); AID 2650, 2010; inhibition, % at 10 µM; GSK-3 alpha kinase, ADP-Glo luminescence, 60 min;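 active = more than half of replicates show inhibition above 20%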;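 note: GST-tagged GSK-3 alpha with peptide substrate and 25 µM ATP; 0% = DMSO neutral wells and 100% = GW8510 positive control wells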
# GSK3beta inhib – human GSK3beta kinase inhibitors, primary screen, biochemical, cell-free homogeneous, HTS; Glycogen synthase kinase-3 beta (Homo sapiens), P49841; activity score (negative = inhibition), % at 10 µM; AID 2097, 2009; GST-GSK3beta kinase, ADP-Glo luminescence, 60 min; stronger effect = lower value; actives 0.038% (n = 300,000);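 active = more than half of replicate wells score below -50%, meaning over 50% inhibition versus plate controls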;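 note: 0% = median DMSO wells and -100% = median GW8510 positive control wells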
#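 Assay system: GST-tagged human GSK3beta kinase, cell-free; Input: 1.6 ng GSK3beta; Medium: Tris/MgCl2 kinase buffer; Timing: 60 min enzyme reaction, room temperature; Signal: ADP-Glo luminescence quantifying ADP generated by kinase; Evaluation: score relative to plate controls; Benchmarks: DMSO neutral wells and GW8510 at 20 µM as positive.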
# Arrestin-AP2 inh – inhibitors of beta-arrestin/AP2 binding, primary screen, biochemical, GPCR trafficking, flow cytometry | beta-arrestin 1 C-terminal peptide binding to AP2 beta2-adaptin appendage (human) | FITC-arrestin peptide / GST-AP2 beads; AP2 beta2 appendage carries R879A mutation | inhibition, % at 10 µM | actives 0.31% (n = 340,000) | AID 504490, 2011;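 active = inhibition above a set limit, near 3 SD of compounds lacking own fluorescence, cut at about 54% in these data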;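 note: plate controls were DMSO wells for no effect and 5 µM unlabelled arrestin peptide for full effect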
#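 System: GST-tagged AP2 beta2-adaptin appendage (R879A) on 4 µm glutathione beads / Reagent: FITC-arrestin peptide, 50 nM / Detection: HyperCyt-sampled flow cytometry, FL1 channel, ex 488/em 535 nm / Timing: 12 min plus 1 h, RT / Buffer or medium: PBS plus Tween 20 (0.05%) and BSA (0.1%)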
# Dyrk1A ADPGlo – rat Dyrk1A kinase inhibitors, primary screen, biochemical, single point, plate reader; Dual specificity tyrosine-phosphorylation-regulated kinase 1A (Rattus norvegicus), Q63470; ADP-Glo luminescence, NFATc1 peptide; inhibition, % at 12.5 µM; actives 0.43% (n = 310,000); AID 504441, 2011; in the data active = inhibition above about 50%;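 note: plate controls were vehicle with enzyme for no effect and no enzyme for full effect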
# Rin1-Abl PPI inh – inhibitors of Rin1-Abl protein binding, primary screen, biochemical, TR-FRET. Tyrosine-protein kinase ABL1 (Homo sapiens) + Ras and Rab interactor 1 (Homo sapiens), …. inhibition, % at 7.35 µM. actives 0.4% (n = 360,000). AID 588664, 2011; in the data active = inhibition above about 5%, passing the limit was not always enough
# Rin1-Abl confirm – Rin1-Abl binding inhibitor retest, confirmation, biochemical, TR-FRET; shares compounds with Rin1-Abl PPI inh; purified proteins; inhibition, % at 7.35 µM; actives 49% (n = 1,300)
# GFP quench-1 – GFP fluorescence inhibitors and quenchers, artefact control for Rin1-Abl interaction inhibitor project, biochemical | shares compounds with Rin1-Abl PPI inh | inhibitors/quenchers counterscreen | inhibition, % at 6.75 µM | actives 8.5% (n = 1,300) | AID 602125, 2011;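 note: ABL1-eGFP fusion protein alone without its partner RIN1-SBP; 0% = protein with vehicle and 100% = wells lacking protein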
# GFP quench dose – GFP fluorescence inhibitors and quenchers, dose response, artefact control for Rin1-Abl interaction inhibitor project, biochemical. shares compounds with Rin1-Abl PPI inh. GFP fluorescence interference/quenching counterscreen. IC50, µM. 230 tested, under 10 active; call rule not given here;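 note: ABL1-eGFP fusion protein alone without its RIN1 binding partner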
# GFP quench-2 – GFP fluorescence inhibitors and quenchers, late-stage follow-up, artefact control for Rin1-Abl interaction inhibitor project, biochemical, dose response; IC50, µM; 25 tested, under 10 active; GFP fluorescence quenching counterscreen; AID 602397, 2012; shares compounds with Rin1-Abl PPI inh; call rule not given here
# * marks the source's active call; other numbers are inactive results; / = not tested or not shown. Hits are enriched below; roughly 0.99% of the tested compounds scored in any of these assays. Cut-off read from the data, not from the text of the source, unless noted: active = inhibition above about 6.5%; inactive = the rest.
SMILES,STK33 inh,GSK3 alpha inh,GSK3beta inhib,Arrestin-AP2 inh,Dyrk1A ADPGlo,Rin1-Abl PPI inh,Rin1-Abl confirm,GFP quench-1,others
O=C1N(c2cccc(Cl)c2)C(c2ccccc2)N2CCCN12 (configuration not stated),-1,-2,-4,27,0,17*,24*,-1,GFP quench dose=>68
O=C1c2ccc(Cl)cc2S(=O)(=O)c2cccc(C(=O)N3CCC(Cc4ccccc4)CC3)c21,-1,-3,/,-4,3,2,/,/,
CN(CCc1ccccc1)C(=O)c1ccc(NC(=O)Cc2ccc(NC(=O)C3CCN(C(=O)c4ccccc4)CC3)cc2)cc1,/,/,/,3,/,41*,42*,1,GFP quench dose=>67;GFP quench-2=>68
Cc1nn(CC(=O)Nc2ccc(C(=O)N3CCCC3)cc2)c(=O)c2ccccc12,/,-2,1,4,-6,9.9*,7.4*,2,
Cc1ccc(S(=O)(=O)N2CCN(CC(=O)Nc3ccccc3C(=O)NC3CC3)CC2)cc1,/,/,/,-2,-5,6,/,/,
COc1ccc(CC(N)c2csc(Nc3cc(NCc4ccco4)ncn3)n2)cc1 (configuration not stated),/,/,/,/,/,3,/,/,
O=C(Nc1cccc2nsnc12)c1ccc2c(c1)OCCO2,1,-1,0,-6,15,-1,/,/,
CCOC(=O)N1CCN(C(=O)Nc2ccc(NC(=O)N3CCN(C(=O)OCC)CC3)cc2)CC1,0,-1,0,0,3,33*,38*,-1,GFP quench dose=>68;GFP quench-2=>68
COCCNC(=O)C1(C)CCN(Cc2ccc3ccccc3c2Br)C1 (configuration not stated),/,/,/,/,/,-11,/,/,
COc1ccccc1NCC(O)Cn1c2ccccc2c2ccccc21 (configuration not stated),-1,-1,2,11,-13,-7,/,/,
COc1cc2ncnc(NCc3cccs3)c2cc1OC,/,0,-1,-12,-1,-1,/,/,
O=C(NCCOc1nc(N2CCOCC2)nc(N2CCOCC2)n1)Nc1ccccc1,0,0,1,2,3,6.9*,2,-2,
O=S(=O)(c1ccc(Br)cc1Cl)N1CCN(CCO)CC1,-3,1,1,5,1,-3,/,/,
COc1ccc(S(=O)(=O)N2CCCCCC2)cc1C(=O)Nc1ccc(C(=O)N(C)C)cc1,/,/,/,17,3,38*,43*,1,GFP quench dose=>68
CCCCC(=O)Nc1ccc(C(=O)N2CCCC(C(=O)OCC)C2)cc1 (configuration not stated),0,0,2,-16,-1,7.3*,2,1,
CN(Cc1ccco1)S(=O)(=O)c1csc(C(N)=O)c1,-1,0,-1,3,-5,0,/,/,
CCCCCCN1C=CC(=C2C(=O)c3ccccc3C2=O)C=C1,-1,-3,-5,-15,4,1,/,/,
CC1=C(C(=O)OCc2ccc3c(c2)OCO3)C(c2ccc(Cl)cc2)NC(=O)N1 (configuration not stated),/,/,-8,10,9,0,/,/,
C=C1c2cccc(O)c2C(=O)C2C(=O)[C@]3(O)C(=O)C(C(N)=O)C(=O)[C@@H](N(C)C)[C@@H]3[C@@H](O)[C@H]12 (some centres not stated),/,/,/,15,6,33*,4,3,
O=C(Nc1c(-c2ccc3c(c2)OCO3)[nH][nH]c1=O)c1ccccc1,/,/,/,/,/,24*,9.0*,0,
CC(Oc1cccc(Cl)c1)C(=O)Nc1nc(-c2ccccn2)cs1 (configuration not stated),-1,-1,2,-16,-2,7.1*,-1,1,
Cn1cnc2c1c(=O)n(Cc1ccc(F)cc1Cl)c(=O)n2C,-1,1,-3,30,4,7.6*,5,1,
Cc1nc(-c2ccc(C(=O)N3CCCC3)cc2)cs1,10,12,-19,17,19,6.2*,-1,0,
O=C(C1CCC(C(=O)N2CCCCC2)CC1)N1CCCCC1 (configuration not stated),0,-1,3,13,-1,6.2*,-1,-1,
O=C(Nc1cccnc1)c1ccc([N+](=O)[O-])s1,-1,2,/,19,/,-1,/,/,
SMILES,STK33 inh,GSK3 alpha inh,GSK3beta inhib,Arrestin-AP2 inh,Dyrk1A ADPGlo,Rin1-Abl PPI inh,Rin1-Abl confirm,GFP quench-1,others
O=C(CSc1nc2ccccc2c(=O)[nH]1)Nc1ccccc1C(F)(F)F,0,5,1,4,-2,-4,/,/,
Cc1ccc(N2CC(C(=O)Nc3nnc(SCC(=O)N4CCOCC4)s3)CC2=O)cc1 (configuration not stated),-1,2,-2,11,-8,0,/,/,
O=C(NCC1(N2CCCCC2)CCCCC1)c1cccc(NS(=O)(=O)c2ccccc2)c1,0,-1,-5,-7,-1,-1,/,/,
CCCN(CC(=O)Nc1ccc(F)c(F)c1F)C(=O)CCc1nc2ccccc2c(=O)[nH]1,0,1,3,4,-6,3,/,/,
CC(=O)Nc1cccc(-c2nn[nH]n2)c1,0,7,2,-2,42,1,/,/,
NN(Cc1ccccc1)C(=S)Nc1ccc(Cl)c(Cl)c1,-1,-2,1,13,3,2,/,/,
CCC(=O)c1ccc(OCC(O)CNC2CCCC2)cc1 (configuration not stated),-1,-3,-2,-7,-6,1,/,/,
CC(C)OC(=O)CSc1nnc(Cc2ccccc2)n1C,-2,-5,-1,4,10,8.9*,-2,0,
O=c1cc(-c2ccccc2Cl)oc2cc(O)cc(O)c12,-1,3,-3,3,8,2,/,/,
COc1ccccc1-n1c(-c2ccc(Cl)cc2)c[nH]c1=S,1,-3,1,0,-4,7.5*,-3,-1,
Cc1nnc(N/N=C/c2ccc(Br)cc2)n1N,-2,-1,4,-8,-2,6.7*,-4,-2,

# Compound activity deposited in PubChem by several laboratories.
